For 51 compounds, IC50 results are on record in PubChem BioAssay AID624066 (The Scripps Research Institute Molecular Screening Center, 2012).

The structures appear in SMILES notation. pIC50: −log10 of the molar value. Where “and” joins values, the source holds several entries; their conditions need not be identical. Equal values may be shown once. Calls of active or inactive are those of the source.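 Rule for the calls: active = IC50 of 10 µM or lower; inactive = IC50 above 10 µM.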 Where only a bound is given, the exact number is not on record here.

The target of the assay is Insulin-degrading enzyme (Homo sapiens) (UniProt P14735). The assay can be described thus: fluorescent artefact check on IDE activity – biochemical, fluorogenic FRET1 peptide, fluorescence, powder samples, artefact control for IDE inhibitor project, late-stage follow-up (AID 624066). Conditions: recombinant IDE. Put shortly: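 Assay system – purified recombinant wild-type IDE · Input – IDE at 1 nM final, roughly EC80 · Buffer or medium – HEPES/NaCl/MgCl2 buffer, pH 7.4, 0.1% BSA · Incubation – continuous kinetic reading every 2 min over 2 h at 22 °C · Technique – fluorescence, ex 335 nm, em 385 nm · Control set – DMSO-only wells as 100%, enzyme-free wells as 0%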
Chain of Insulin-degrading enzyme (Homo sapiens) (P14735 whole entry, looked up): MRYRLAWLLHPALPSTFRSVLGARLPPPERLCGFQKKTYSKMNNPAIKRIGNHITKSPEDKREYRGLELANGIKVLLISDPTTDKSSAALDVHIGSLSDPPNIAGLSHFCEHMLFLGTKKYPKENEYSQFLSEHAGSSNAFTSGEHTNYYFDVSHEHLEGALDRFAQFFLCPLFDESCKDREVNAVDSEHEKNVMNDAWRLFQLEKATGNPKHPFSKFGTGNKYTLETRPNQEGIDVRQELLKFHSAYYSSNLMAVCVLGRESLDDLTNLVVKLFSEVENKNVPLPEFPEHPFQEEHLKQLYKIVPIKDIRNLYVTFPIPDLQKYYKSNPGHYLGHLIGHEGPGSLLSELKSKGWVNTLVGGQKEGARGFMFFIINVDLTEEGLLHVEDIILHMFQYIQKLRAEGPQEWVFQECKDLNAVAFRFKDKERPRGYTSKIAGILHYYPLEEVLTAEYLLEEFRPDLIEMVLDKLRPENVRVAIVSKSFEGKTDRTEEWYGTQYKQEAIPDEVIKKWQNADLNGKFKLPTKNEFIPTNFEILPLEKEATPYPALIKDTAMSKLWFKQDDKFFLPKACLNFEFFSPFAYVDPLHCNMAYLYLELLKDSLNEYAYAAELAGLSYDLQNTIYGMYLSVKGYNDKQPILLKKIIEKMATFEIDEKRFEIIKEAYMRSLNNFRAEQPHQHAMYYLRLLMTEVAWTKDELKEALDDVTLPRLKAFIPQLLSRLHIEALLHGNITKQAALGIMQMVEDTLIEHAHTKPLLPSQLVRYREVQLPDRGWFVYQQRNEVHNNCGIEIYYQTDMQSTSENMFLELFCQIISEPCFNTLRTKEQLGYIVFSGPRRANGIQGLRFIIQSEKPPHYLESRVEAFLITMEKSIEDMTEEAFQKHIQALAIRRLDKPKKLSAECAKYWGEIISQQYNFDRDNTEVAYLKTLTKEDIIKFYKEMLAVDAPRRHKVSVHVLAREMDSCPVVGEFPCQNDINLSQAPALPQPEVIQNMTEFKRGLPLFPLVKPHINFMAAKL
A word on the IC50: it is the concentration at which inhibition is half-maximal. Regarding `O=C(c1ccc2c(c1)OCO2)N1CCCN(C(=O)C2CCc3ccccc3O2)CC1` (stereo unspecified), the IC50 was > 10 µM (inactive).
As to `O=C(Nc1cccc(C(F)(F)F)c1)c1csc(-c2ccccc2)n1`, the IC50 was > 100 µM (inactive).
As to `COc1cc(/C=C2\SC(=S)N(NC(C)=O)C2=O)ccc1OC(=O)c1ccco1`, the IC50 is > 10 µM (inactive).
The pIC50 is −log10 of the IC50, conventionally taken in molar units. Consider `Cc1cccc(-c2nnc(SCc3nc4ccccc4[nH]3)n2Cc2ccco2)c1`, for which the pIC50 is 5.05 and 5.19.
As to `O=C(c1ccc2c(c1)OCCO2)N1CCCN(C(=O)C2COc3ccccc3C2)CC1` (stereo unspecified), the IC50 was > 10 µM (inactive).
As to `O=C(c1ccc2c(c1)OCCO2)N1CCN(C(=O)C2CCc3ccccc3O2)CC1` (stereo unspecified), the IC50 is > 10 µM (inactive).
Still for that read-out and setting: then `COc1ccc(C(=O)N2CCN(C(=O)C3COc4ccccc4O3)CC2)cc1OC` (stereo unspecified), with 1.2 µM and > 10 µM (inactive) and > 100 µM (inactive); and `O=C(c1ccc2c(c1)OCO2)N1CCN(C(=O)C2COc3ccccc3C2)CC1` (stereo unspecified), with > 10 µM (inactive).
For the compound `COc1ccc(-c2nc(C(=O)Nc3cccc(C(F)(F)F)c3)cs2)cc1`, the IC50 is > 100 µM (inactive).
As to `O=C(c1ccc2c(c1)OCO2)N1CCN(C(=O)C2COc3ccccc3O2)CC1` (stereo unspecified), the IC50 is > 10 µM (inactive).
On the same count and under the same terms, then `O=C(c1ccc2c(c1)OCO2)N1CCN(C(=O)C2CCc3ccccc3O2)CC1` (stereo unspecified), with > 10 µM (inactive).
Turning to `O=C(O)c1ccccc1NS(=O)(=O)c1cccc(-n2sc3ccccc3c2=O)c1`, the pIC50 is 5.30.
As to `Cc1c(CCC(=O)NCCCn2ccnc2)c(=O)oc2cc3oc4c(c3cc12)CCCC4`, the pIC50 is 5.30.
Same read-out and setting: then `COc1cccc(-c2nnc(SCc3nc4ccccc4[nH]3)n2Cc2ccco2)c1`, with 5.19.
Consider `COc1ccc(C(=O)N2CCN(C(=O)C3COc4ccccc4C3)CC2)cc1OC` (stereo unspecified), for which the IC50 is > 10 µM (inactive).
The same measure, in the same setting: the result for `Clc1cccc(-c2nnc(SCc3nc4ccccc4[nH]3)n2-c2ccccc2)c1` reads “inactive”; that for `O=C(c1ccc2c(c1)OCO2)N1CCN(C(=O)[C@@H]2COc3ccccc3O2)CC1`, > 10 µM (inactive).
For the compound `O=C(c1ccc2c(c1)OCCO2)N1CCCN(C(=O)C2COc3ccccc3O2)CC1` (stereo unspecified), the IC50 is > 10 µM (inactive).
Consider `O=C(Nc1ccc2oc(-c3cccnc3)nc2c1)c1ccc2c(c1)OCCO2`, for which the IC50 is > 100 µM (inactive).
The same measure, in the same setting: the result for `O=C(c1ccc2c(c1)OCCO2)N1CCN(C(=O)C2COc3ccccc3C2)CC1` (stereo unspecified) reads > 10 µM (inactive); that for `Nc1c(C(=O)Nc2nccs2)sc2nc(-c3cccs3)cc(C(F)(F)F)c12`, > 100 µM (inactive).
Regarding `O=C(c1ccc2c(c1)OCCO2)N1CCN(C(=O)C2COc3ccccc3O2)CC1` (stereo unspecified), the IC50 is > 10 µM (inactive).
Take `O=C(Nc1cccc(C(F)(F)F)c1)c1csc(-c2ccncc2)n1`: the pIC50 was 5.30.
Take `CCN(CC)c1ccc(/C=C2\C(=N)N3N=C(CC(=O)N4CCOCC4)SC3=NC2=O)cc1`: the IC50 was > 100 µM (inactive).
For the compound `Cc1ccc(C)c(N2C(=N)S/C(=C\c3ccc(-c4ccccc4C(=O)O)o3)C2=O)c1`, the IC50 result was “inactive”.
For `O=C(c1ccc2c(c1)OCO2)N1CCCN(C(=O)C2COc3ccccc3C2)CC1` (stereo unspecified), the IC50 was > 10 µM (inactive).
Regarding `COc1ccc(NC(=O)CSc2nnc(CN3CCOCC3)n2C)cc1Cl`, the IC50 is > 100 µM (inactive).
With `O=C(Nc1cccc(C(F)(F)F)c1)c1csc(Cc2cccc(C(F)(F)F)c2)n1`, the IC50 was > 100 µM (inactive).
On to `Clc1cccc(-c2nnc(SCc3nc4ccccc4[nH]3)n2Cc2ccco2)c1`, for which the pIC50 is 5.30.
For the compound `O=C(CSc1nnc(-c2cccc(Cl)c2)n1Cc1ccco1)Nc1ccc2c(c1)OCCO2`, the IC50 was > 100 µM (inactive).
For `Cn1c(SCc2nc3ccccc3[nH]2)nnc1-c1cccc(Cl)c1`, the IC50 is > 100 µM (inactive).
Consider `COc1ccc(C(=O)N2CCCN(C(=O)C3CCc4ccccc4O3)CC2)cc1OC` (stereo unspecified), for which the IC50 is > 10 µM (inactive).
The same measure, in the same setting: the result for `O=C(CSc1nnc(-c2cccc(Cl)c2)n1Cc1ccco1)Nc1ccc2cn[nH]c2c1` reads > 100 µM (inactive); that for `O=C(c1ccc2c(c1)OCO2)N1CCN(C(=O)[C@H]2COc3ccccc3O2)CC1`, > 10 µM (inactive).
Regarding `O=C(c1ccc2c(c1)OCCO2)N1CCCN(C(=O)C2CCc3ccccc3O2)CC1` (stereo unspecified), the IC50 is > 10 µM (inactive).
In the case of `Cc1ccc(NC(=O)CSc2nnc(-c3cccc(Cl)c3)n2Cc2ccco2)c(C)c1`, the IC50 is > 100 µM (inactive).
As for `Cc1ccc(-c2nc(C(=O)Nc3cccc(C(F)(F)F)c3)cs2)cc1`, the IC50 was > 100 µM (inactive).
As for `Cn1c(=O)c(C(=O)CN2CCCc3ccccc32)c(N)n(Cc2ccccc2)c1=O`, the pIC50 is 6.40.
On to `CCOc1ccc2[nH]c3c(N4CCN(C(=O)c5ccco5)CC4)ncnc3c2c1`, for which the IC50 result is “inactive”.
Consider `COc1ccc(C(=O)N2CCCN(C(=O)C3COc4ccccc4C3)CC2)cc1OC` (stereo unspecified), for which the IC50 is > 10 µM (inactive).
`O=C(c1ccc2c(c1)OCO2)N1CCCN(C(=O)C2COc3ccccc3O2)CC1` (stereo unspecified): the IC50 is > 10 µM (inactive).
Turning to `CC(Sc1nnc(-c2cccnc2)n1-c1ccccc1F)C(=O)N1CCCc2ccccc21` (stereo unspecified), the IC50 is > 100 µM (inactive).
`O=c1c2ccccc2sn1-c1cc(S(=O)(=O)N2CCOCC2)ccc1N1CCOCC1`: the pIC50 is 6.70.
On to `Cc1nc(-c2cccnc2)sc1C(=O)Nc1cccc(C(F)(F)F)c1`, for which the IC50 is > 100 µM (inactive).
Regarding `O=C(C1CC1)N1CCN(c2ccnc3cc(Cl)ccc23)CC1`, the IC50 was > 100 µM (inactive).
Take `O=C(Nc1cccc(C(F)(F)F)c1)c1csc(-c2cccc(C(F)(F)F)c2)n1`: the IC50 is > 100 µM (inactive).
On the same count and under the same terms, then `COc1ccc(C(=O)N2CCN(C(=O)C3CCc4ccccc4O3)CC2)cc1OC` (stereo unspecified), with > 10 µM (inactive); and `O=C(CSc1nnc(-c2cccc(Cl)c2)n1Cc1ccco1)c1ccc2ccccc2c1`, with > 100 µM (inactive); and `O=C(Nc1cc(C(F)(F)F)cc(C(F)(F)F)c1)c1csc(-c2ccncc2)n1`, with > 100 µM (inactive).
On to `O=C(CSc1nnc(-c2cccc(Cl)c2)n1Cc1ccco1)Nc1ccccc1C(F)(F)F`, for which the IC50 is > 100 µM (inactive).
The same measure, in the same setting: the result for `COc1ccc(C(=O)N2CCCN(C(=O)C3COc4ccccc4O3)CC2)cc1OC` (stereo unspecified) reads > 10 µM (inactive).
